Experiments:
Assay type in all cases: functional, organism-based
Rattus norvegicus [1] = test: Recovery of steroid from cecum at 5 hr after administration of 7.5 mg of the compound; conditions: Caecum
Outline: (§1)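 Male Sprague-Dawley rats (ca. 250 g), fasted 16 h, water withdrawn ≥30 min before dosing; glucoside 7.5 mg by gastric intubation in 0.5 mL water/95% EtOH (3:1). Killed by CO2 then thoracotomy at 3–6 h; small intestine and cecum removed. Contents (MeOH) and tissues (0.01 M KH2PO4) homogenized with internal-standard steroid, centrifuged, filtered, quantified by C-18 HPLC-UV (MeOH/0.01 M KH2PO4 56.5:43.5); mean of four animals.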

Rattus norvegicus [2] = test: Recovery of steroid from small intestine at 3h after administration of 7.5 mg of the compound; outline: as §1
Rattus norvegicus [3] = test: Recovery of steroid from small intestine at 6 hr after administration of 7.5 mg of the compound; outline: as §1
Rattus norvegicus [4] = test: Recovery of steroid from cecum at 3h after administration of 7.5 mg of the compound; conditions: Caecum; outline: as §1
Rattus norvegicus [5] = test: Recovery of steroid from cecum at 6 hr after administration of 7.5 mg of the compound; conditions: Caecum; outline: as §1
Rattus norvegicus [6] = test: Recovery of steroid from cecum at 4 hr after administration of 7.5 mg of the compound; conditions: Caecum; outline: as §1
Rattus norvegicus [7] = test: Recovery of steroid from small intestine at 5 hr after administration of 7.5 mg of the compound; outline: as §1
Rattus norvegicus [8] = test: Recovery of steroid from small intestine at 4 hr after administration of 7.5 mg of the compound; outline: as §1
Rattus norvegicus [9] = test: Recovery of glucoside from cecum at 4 hr after administration of 7.5 mg of the compound; conditions: Caecum; outline: as §1
Rattus norvegicus [10] = test: Recovery of glucoside from cecum at 5 hr after administration of 7.5 mg of the compound; conditions: Caecum; outline: as §1
Rattus norvegicus [11] = test: Recovery of glucoside from small intestine at 4 hr after administration of 7.5 mg of the compound; outline: as §1
Rattus norvegicus [12] = test: Recovery of glucoside from cecum at 6 hr after administration of 7.5 mg of the compound; conditions: Caecum; outline: as §1
Rattus norvegicus [13] = test: Recovery of glucoside from cecum at 3h after administration of 7.5 mg of the compound; conditions: Caecum; outline: as §1
Rattus norvegicus [14] = test: Recovery of glucoside from small intestine at 6 hr after administration of 7.5 mg of the compound; outline: as §1
Rattus norvegicus [15] = test: Recovery of glucoside from small intestine at 5 hr after administration of 7.5 mg of the compound; outline: as §1
Rattus norvegicus [16] = test: Recovery of glucoside from small intestine at 3h after administration of 7.5 mg of the compound; outline: as §1
Rattus norvegicus [17] = test: Recovery of glucoside from cecum at 3h after administration of 7.5 mg.; conditions: Caecum; outline: as §1

Compound	Recovery (Rattus norvegicus [1]) [mg]	Recovery (Rattus norvegicus [2]) [mg]	Recovery (Rattus norvegicus [3]) [mg]	Recovery (Rattus norvegicus [4]) [mg]	Recovery (Rattus norvegicus [5]) [mg]	Recovery (Rattus norvegicus [6]) [mg]	Recovery (Rattus norvegicus [7]) [mg]	Recovery (Rattus norvegicus [8]) [mg]	Recovery (Rattus norvegicus [9]) [mg]	Recovery (Rattus norvegicus [10]) [mg]	Recovery (Rattus norvegicus [11]) [mg]	Recovery (Rattus norvegicus [12]) [mg]	Recovery (Rattus norvegicus [13]) [mg]	Recovery (Rattus norvegicus [14]) [mg]	Recovery (Rattus norvegicus [15]) [mg]	Recovery (Rattus norvegicus [16]) [mg]	Recovery (Rattus norvegicus [17]) [mg]
C[C@]12C=CC(=O)C=C1CC[C@@H]1[C@@H]2[C@@H](O)C[C@@]2(C)[C@H]1CC[C@]2(O)C(=O)CO	0.57	0.3	0.03	0	0.29	0	0.09	0.18									
C[C@]12C=CC(=O)C=C1CC[C@@H]1[C@@H]2C(O)C[C@@]2(C)[C@H]1CC[C@]2(O)C(=O)CO[C@@H]1O[C@H](CO)[C@@H](O)[C@H](O)[C@H]1O (some centres not stated)									0	0	1.73	0.06	0	0.18	0.19	1.57	
C[C@@H]1C[C@H]2[C@@H]3CCC4=CC(=O)C=C[C@]4(C)[C@@]3(F)[C@@H](O)C[C@]2(C)[C@@]1(O)C(=O)CO	2.24	0.13	0.18	0.09	1.66	0.05	0.12	0.11									
C[C@@H]1CC2C3CCC4=CC(=O)C=CC4(C)[C@@]3(F)C(O)CC2(C)[C@@]1(O)C(=O)CO[C@@H]1O[C@H](CO)[C@@H](O)[C@H](O)[C@H]1O (some centres not stated)									0.02	0.23	5	0.04		0.94	0.24	5.61	0.21
